Measurements taken from ChEMBL document CHEMBL4038338 (J Med Chem, 2017).
Calls of active or inactive are those of the source. The calls are words filed in the database; no cut-off is given here.

Key:
[1] = Selectivity ratio of Ki for human liver cathepsin B to Ki for human erythrocytes calpain-1
[2] = biological target: T1, Calpain-1 catalytic subunit (Homo sapiens) (UniProt P07384); assay: Inhibition of human erythrocytes calpain-1 using Suc-Leu-Tyr-AMC as substrate in presence of up to 10 mM glutathione by kinetic fluorescence assay
T1 sequence (whole entry): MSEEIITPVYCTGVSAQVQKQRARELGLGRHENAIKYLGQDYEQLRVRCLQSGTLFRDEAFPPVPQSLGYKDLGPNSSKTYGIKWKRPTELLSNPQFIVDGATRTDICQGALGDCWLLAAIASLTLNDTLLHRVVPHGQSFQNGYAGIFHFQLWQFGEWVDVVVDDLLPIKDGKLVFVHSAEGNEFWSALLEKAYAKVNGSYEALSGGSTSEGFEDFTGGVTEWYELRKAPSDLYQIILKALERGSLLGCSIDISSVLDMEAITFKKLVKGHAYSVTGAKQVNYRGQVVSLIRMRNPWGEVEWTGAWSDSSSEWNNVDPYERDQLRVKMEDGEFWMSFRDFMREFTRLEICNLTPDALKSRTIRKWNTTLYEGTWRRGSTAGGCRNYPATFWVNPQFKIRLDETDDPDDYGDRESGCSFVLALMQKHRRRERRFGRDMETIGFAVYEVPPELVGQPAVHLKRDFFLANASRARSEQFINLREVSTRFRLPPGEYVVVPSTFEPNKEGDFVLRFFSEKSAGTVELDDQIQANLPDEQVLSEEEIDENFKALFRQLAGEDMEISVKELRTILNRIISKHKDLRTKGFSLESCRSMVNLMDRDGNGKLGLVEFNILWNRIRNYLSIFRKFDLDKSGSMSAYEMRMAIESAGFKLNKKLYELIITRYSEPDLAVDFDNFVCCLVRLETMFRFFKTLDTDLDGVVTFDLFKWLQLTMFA

Homo sapiens [3] = species: Homo sapiens; assay: Selectivity ratio of Ki for recombinant human cathepsin S expressed in Escherichia coli to Ki for human erythrocytes calpain-1
How it was run: (§1)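 Ki ratios from kinetic fluorescence assays. Cathepsins B (0.25 nM), L (1 nM), K (3 nM) and S (0.5 nM) in MES buffer at pH 6.0. All at room temperature; Ki by Cheng-Prusoff.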

[4] = Selectivity ratio of Ki for human liver cathepsin L to Ki for human erythrocytes calpain-1
[5] = Thiol reactivity using recombinant human full length 13C-labeled La antigen (100 to 324 residues) expressed in Escherichia coli BL21(DE3) by ALARM NMR
Homo sapiens [6] = species: Homo sapiens; assay: Selectivity ratio of Ki for recombinant human procathepsin K expressed in Escherichia coli to Ki for human erythrocytes calpain-1; how it was run: as §1
[7] = biological target: T2, Calpain-1 catalytic subunit (Homo sapiens, UniProt P07384); assay: Inhibition of human erythrocytes calpain-1 using Suc-Leu-Tyr-AMC as substrate by kinetic fluorescence assay
T2 sequence (P07384 whole entry): T1 sequence (whole entry)

Row | inhibition [2] | Ki ([7]; read-out: Ki) [nM] | Ki ([7]; read-out: Ki(app)) [nM] | SMILES | Ratio Ki [1] | Ratio Ki (Homo sapiens [3]) | Ratio Ki [4] | Thiol reactivity [5] | Ratio Ki (Homo sapiens [6])
1 | Active | 72 |  | NC(=O)C(=O)C(Cc1ccccc1)NC(=O)c1cccnc1-n1ccc(-c2ccc(C(F)(F)F)cc2)n1 (configuration not stated) | 11 | 87 | 210 | Metabolite not detected | 22
2 | Active | 83 |  | COc1ccc(-c2ccn(-c3ncccc3C(=O)NC(Cc3ccccc3)C(=O)C(N)=O)n2)cc1 (configuration not stated) | 11 | > 500 | 81 | Metabolite not detected | 17
3 | Active | 43 |  | NC(=O)C(=O)C(Cc1ccccc1)NC(=O)c1ccccc1-n1ccc(-c2ccccc2)n1 (configuration not stated) | 7 | 82 | 38 | Metabolite not detected | 1
4 | Active | 45 |  | NC(=O)C(=O)C(Cc1ccccc1)NC(=O)c1cccnc1-n1cnc(-c2ccccc2)c1 (configuration not stated) | <1 | 54 | 23 | Metabolite not detected | < 1
5 | Active | 88 |  | NC(=O)C(=O)C(Cc1ccccc1)NC(=O)c1cccnc1-n1ccc(-c2ccc(Cl)cc2)n1 (configuration not stated) | 6 | > 300 | 89 | Metabolite not detected | 9
6 | Active | 38 |  | NC(=O)C(=O)C(Cc1ccccc1)NC(=O)c1cccnc1-n1ccc(Cc2ccccc2)n1 (configuration not stated) | 9 | 75 | 50 | Metabolite not detected | 9
7 |  |  | 10 | NC(=O)C(=O)[C@H](Cc1ccccc1)NC(=O)c1cccnc1-n1ccc(-c2ccccc2)n1 |  |  |  |  | 
8 | Active | 164 |  | NC(=O)C(=O)C(Cc1ccccc1)NC(=O)c1cccnc1-n1cccn1 (configuration not stated) | 1 | 21 | 20 | Metabolite not detected | 3
9 | Active | 21 |  | NC(=O)C(=O)C(Cc1ccccc1)NC(=O)c1cccnc1-n1cc(-c2ccccc2)cn1 (configuration not stated) | <1 | 14 | 12 | Metabolite not detected | 1
10 | Active | 234 |  | NC(=O)C(=O)C(Cc1ccccc1)NC(=O)c1cccnc1-c1nc(-c2ccccc2)cs1 (configuration not stated) | 10 | 105 | 37 | Metabolite not detected | 11
11 | Active | 38 |  | NC(=O)C(=O)C(Cc1ccccc1)NC(=O)c1cccnc1-c1csc(-c2ccccc2)n1 (configuration not stated) | 39 | 310 | 139 | Metabolite not detected | 11
12 | Active | 177 |  | NC(=O)C(=O)C(Cc1ccccc1)NC(=O)c1cccnc1-c1coc(-c2ccccc2)n1 (configuration not stated) | 11 | 127 | 29 | Metabolite not detected | 20

More lines, now with the values behind:

Row | SMILES | inhibition [2] | Ki ([7]; read-out: Ki) [nM] | Ki ([7]; read-out: Ki(app)) [nM] | Ratio Ki [1] | Ratio Ki (Homo sapiens [3]) | Ratio Ki [4] | Thiol reactivity [5] | Ratio Ki (Homo sapiens [6])
13 | NC(=O)C(=O)C(Cc1ccccc1)NC(=O)c1cccnc1-n1cc2c(n1)CCCC2 (configuration not stated) | Active | 101 |  | 2 | 10 | 45 | Metabolite not detected | 2
14 | CCCCC(NC(=O)c1cccnc1-c1csc(-c2ccccc2)n1)C(=O)C(N)=O (configuration not stated) | Active | 122 |  | 2 | 27 | 13 | Metabolite not detected | 1
15 | CCCCC(NC(=O)c1cccnc1-n1ccc(-c2ccccc2)n1)C(=O)C(N)=O (configuration not stated) | Active | 32 |  | 1 | 61 | 25 | Metabolite not detected | 2
16 | NC(=O)C(=O)C(Cc1ccccc1)NC(=O)c1cccnc1-n1ccc(C2CCOCC2)n1 (configuration not stated) | Active | 48 |  | 14 | 147 | 56 | Metabolite not detected | 13
17 | CCCCC(NC(=O)c1cccnc1-n1cc(-c2ccccc2)cn1)C(=O)C(N)=O (configuration not stated) | Active | 20 |  | <1 | 2 | 4 | Metabolite not detected | < 1
18 | NC(=O)C(=O)C(Cc1ccccc1)NC(=O)c1cccnc1-n1ccc(C2CC2)n1 (configuration not stated) | Active | 94 |  | 4 | 50 | 34 | Metabolite not detected | 7
19 | NC(=O)C(=O)C(Cc1ccccc1)NC(=O)c1cccnc1-n1ccc(C2CCCCC2)n1 (configuration not stated) | Active | 56 |  | 9 | 92 | 33 | Metabolite not detected | 10
20 | CCCCC(NC(=O)c1cccnc1-n1cnc(-c2ccccc2)c1)C(=O)C(N)=O (configuration not stated) | Active | 38 |  | <1 | 22 | 22 | Metabolite not detected | < 1
21 | CN1CCC(c2ccn(-c3ncccc3C(=O)NC(Cc3ccccc3)C(=O)C(N)=O)n2)CC1 (configuration not stated) | Active | 146 |  | 2 | 89 | 2 | Metabolite not detected | 1
22 | CC(C)(C)c1ccn(-c2ncccc2C(=O)NC(Cc2ccccc2)C(=O)C(N)=O)n1 (configuration not stated) | Active | 81 |  | 16 | 56 | 10 | Metabolite not detected | 24
23 | NC(=O)C(=O)C(Cc1ccccc1)NC(=O)c1cccnc1-n1ccc(-c2ccc(CN3CCOCC3)cc2)n1 (configuration not stated) | Active | 41 |  | <1 | 240 | 5 | Metabolite not detected | < 1
24 | NC(=O)C(=O)C(Cc1ccccc1)NC(=O)c1ccccc1-c1csc(-c2ccccc2)n1 (configuration not stated) | Active | 82 |  | 23 | 186 | 116 | Metabolite not detected | < 1
